Calls of active or inactive are those of the source. No cut-off for these calls is given here.
What was measured:
MCF7 = assay: Growth inhibition of human MCF7 cells; assay type: functional
[1] = Half life in mouse liver homogenates at 100 uM by UPLC/MS analysis; assay type: ADME, tissue-based
In short: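 Compound added to preincubated murine liver homogenate (tissue broken up in 10 mM Tris pH 7.4, 1:3 w:v) at 37 °C, final 100 μM. Samples taken at 0, 15, 30, 45, 60, 120 min, quenched in methanol, centrifuged 10,000g to remove protein. Supernatant analyzed by reversed-phase C18 UPLC with MeOH/water/0.05% TFA gradient; parent ions monitored by ESI MS selected ion recording.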

[2] = target: T1, Histone deacetylase (Homo sapiens) (UniProt Q13547+O15379+Q9UBN7+Q92769+Q9UQL6+Q8WUI4+Q9BY41+Q96DB2+P56524+Q9UKV0+Q969S8); conditions: SKBr3, 100 nM
[3] = target: T1, Histone deacetylase (Homo sapiens); conditions: MDA-MB-231, 100 nM
[4] = target: T1, Histone deacetylase (Homo sapiens); conditions: MCF7, 100 nM

| SMILES | GI (MCF7) [nM] | half-life at 100 µM [1] [min] | inhibition [2] | inhibition [3] | inhibition [4] |
| --- | --- | --- | --- | --- | --- |
| CC(C)[C@H]1NC(=O)[C@]2(C)CSC(=N2)c2csc(n2)[C@@H](Cc2ccccc2)NC(=O)C[C@@H](/C=C/CCS)OC1=O | 377 | – | – | – | – |
| C[C@@]12CSC(=N1)c1csc(n1)CNC(=O)C[C@@H](/C=C/CCS)OC(=O)CNC2=O | 2458 | 32 | – | – | – |
| C[C@@]12CSC(=N1)c1csc(n1)CNC(=O)C[C@@H](/C=C/CCS)OC(=O)CCNC2=O | 5900 | ≤ 5 | – | – | – |
| CC(C)[C@H]1NC(=O)C(C)(C)NC(=O)c2csc(n2)CNC(=O)C[C@@H](/C=C/CCS)OC1=O | > 10000 | ≤ 5 | – | – | – |
| CC(C)[C@@H]1NC(=O)[C@]2(C)CSC(=N2)c2csc(n2)CNC(=O)C[C@@H](/C=C/CCS)OC1=O [LARGAZOLE THIOL] | – | 51 | – | – | – |
| CC(C)[C@H]1NC(=O)[C@]2(C)CSC(=N2)c2csc(n2)CNC(=O)C[C@@H](/C=C/CCS)OC1=O [LARGAZOLE THIOL] | 277 | – | inactive | inactive | inactive |
| CCCCCCCC(=O)SCC/C=C/[C@@H]1CC(=O)NCc2nc(cs2)C2=N[C@@](C)(CS2)C(=O)N[C@@H](C(C)C)C(=O)O1 [LARGAZOLE] | 5 | ≤ 5 | Active | Active | Active |

Reference: ChEMBL document CHEMBL1795237, “Total synthesis of largazole and analogues: HDAC inhibition, antiproliferative activity and metabolic stability” (Bioorg Med Chem, 2011)
